According to ChEMBL document CHEMBL4041524, “Synthesis and Characterization of a Novel γ-Aminobutyric Acid Type A (GABAA) Receptor Ligand That Combines Outstanding Metabolic Stability, Pharmacokinetics, and Anxiolytic Efficacy” (J Med Chem, 2016):

Tests used:
[1] = biological target: GABA-A receptor; alpha-5/beta-3/gamma-2 (Homo sapiens) (UniProt P18507+P28472+P31644); experiment: Modulation of recombinant GABA alpha5beta3gamma2 receptor (unknown origin) expressed in Xenopus laevis oocytes assessed as change in GABA-induced EC(3 to 6) current at 1 uM by two-electrode voltage clamp assay; assay type: cell-based
Summary of the method: (§1)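 Xenopus laevis oocytes expressing α1, α2, α3 or α5 β3γ2 GABAARs were recorded by two-electrode voltage clamp. Modulation of the GABA EC3-6 current (taken as 100%) was tested at 100 nM, 1 μM and 10 μM in the same cells. Values are mean ± SEM, n = 3–4.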

[2] = Ratio of unbound concentration in Sprague-Dawley rat brain to plasma at 10 mg/kg, ip measured after 4 hrs; assay type: ADME, organism-based
Summary of the method: (§2)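 Rats were given 10 mg/kg i.p. (n = 3), and total plasma and brain concentrations were measured at 4 h. Unbound concentrations were calculated as Fu × total concentration, and Kp,uu = Cu,brain/Cu,plasma.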

Rattus norvegicus = experiment: Anxiolytic like activity in water-deprived Sprague-Dawley rat assessed as increase in water drinking time during punished period at 10 mg/kg, po administered 30 mins prior to testing by Vogel conflict test relative to control; assay type: functional
Summary of the method: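 Water-deprived male Sprague-Dawley rats (n = 6–8) drank during unpunished and punished periods, with licking suppressed by mild shock in punished periods. Compounds were given 30 min before testing. Analysis was ANOVA with Dunnett's test.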

[3] = Drug uptake in Sprague-Dawley rat brain at 10 mg/kg, po measured after 60 mins by LC-MS/MS analysis; assay type: ADME, organism-based; conditions: read-out: Drug uptake
Summary of the method: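 Sprague-Dawley rats (n = 3 per time point) were given 10 mg/kg p.o. Total plasma concentrations were taken at 15, 30, 60 and 120 min. Brain levels of the dosed ligand and of the carboxylic acid metabolite were taken at 60 or 120 min.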

[4] = biological target: T1, GABA-A receptor; alpha-3/beta-3/gamma-2 (Homo sapiens, UniProt P18507+P28472+P34903); experiment: Binding affinity to human GABAA alpha3beta3gamma2 receptor expressed in HEK293 cells assessed as GABA-induced membrane potential change preincubated for 3 mins followed by addition of GABA measured after 3 mins by FLIPR assay; assay type: cell-based
T1 sequence (P18507 whole entry): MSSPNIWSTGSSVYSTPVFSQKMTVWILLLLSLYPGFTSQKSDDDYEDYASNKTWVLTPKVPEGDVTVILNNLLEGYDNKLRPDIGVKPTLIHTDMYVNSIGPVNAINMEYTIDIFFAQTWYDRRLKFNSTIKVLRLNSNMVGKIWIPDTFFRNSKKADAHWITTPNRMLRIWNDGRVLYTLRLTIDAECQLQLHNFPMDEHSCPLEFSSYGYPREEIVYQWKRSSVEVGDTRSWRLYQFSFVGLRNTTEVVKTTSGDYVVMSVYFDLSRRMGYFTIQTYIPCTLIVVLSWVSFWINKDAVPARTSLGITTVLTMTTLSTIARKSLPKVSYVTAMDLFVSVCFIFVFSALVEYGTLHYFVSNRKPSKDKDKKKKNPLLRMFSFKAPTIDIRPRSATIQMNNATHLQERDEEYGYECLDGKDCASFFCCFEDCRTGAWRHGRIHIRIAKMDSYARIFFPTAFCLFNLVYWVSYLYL
T1 sequence (P28472 whole entry): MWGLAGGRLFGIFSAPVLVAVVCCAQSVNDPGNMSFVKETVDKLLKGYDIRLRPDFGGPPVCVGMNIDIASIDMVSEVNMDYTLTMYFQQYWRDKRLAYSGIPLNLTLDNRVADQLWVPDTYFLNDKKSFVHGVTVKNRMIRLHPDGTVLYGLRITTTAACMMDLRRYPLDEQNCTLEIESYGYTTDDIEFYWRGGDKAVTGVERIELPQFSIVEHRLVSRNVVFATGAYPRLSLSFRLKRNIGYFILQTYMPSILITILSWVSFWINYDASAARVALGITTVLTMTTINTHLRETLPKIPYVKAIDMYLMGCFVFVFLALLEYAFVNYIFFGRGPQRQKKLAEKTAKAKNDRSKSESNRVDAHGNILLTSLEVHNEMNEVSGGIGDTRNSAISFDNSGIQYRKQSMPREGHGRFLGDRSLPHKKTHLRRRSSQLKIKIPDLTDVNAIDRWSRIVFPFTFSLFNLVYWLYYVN
T1 sequence (P34903 whole entry): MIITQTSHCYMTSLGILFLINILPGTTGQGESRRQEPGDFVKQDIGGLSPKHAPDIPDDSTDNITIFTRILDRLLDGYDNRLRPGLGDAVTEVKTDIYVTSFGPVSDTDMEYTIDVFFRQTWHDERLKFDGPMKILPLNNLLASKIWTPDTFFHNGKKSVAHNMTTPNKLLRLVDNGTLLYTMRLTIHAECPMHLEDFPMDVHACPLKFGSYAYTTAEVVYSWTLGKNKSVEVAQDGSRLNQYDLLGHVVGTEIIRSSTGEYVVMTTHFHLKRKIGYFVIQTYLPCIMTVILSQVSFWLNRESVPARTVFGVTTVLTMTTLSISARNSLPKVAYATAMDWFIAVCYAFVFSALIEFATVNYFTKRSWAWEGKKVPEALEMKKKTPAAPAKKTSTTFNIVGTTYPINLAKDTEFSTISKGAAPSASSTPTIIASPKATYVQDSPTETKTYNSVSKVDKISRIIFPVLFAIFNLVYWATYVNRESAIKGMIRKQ
Summary of the method: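 Stably transfected HEK293T cells expressing α1β3γ2 (n = 2) or α3β3γ2 (n = 1) GABAARs. Membrane potential was read as fluorescence changes on a FLIPR Tetra, and EC50 was derived.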

[5] = biological target: GABA-A receptor; alpha-2/beta-3/gamma-2 (Homo sapiens) (UniProt P18507+P28472+P47869); experiment: Modulation of recombinant GABA alpha2beta3gamma2 receptor (unknown origin) expressed in Xenopus laevis oocytes assessed as change in GABA-induced EC(3 to 6) current at 10 uM by two-electrode voltage clamp assay; assay type: cell-based; summary of the method: as §1
[6] = biological target: T2, GABA-A receptor; alpha-3/beta-3/gamma-2 (Homo sapiens) (UniProt P18507+P28472+P34903); experiment: Modulation of recombinant GABA alpha3beta3gamma2 receptor (unknown origin) expressed in Xenopus laevis oocytes assessed as change in GABA-induced EC(3 to 6) current by two-electrode voltage clamp assay; assay type: cell-based; summary of the method: as §1
Mus musculus = experiment: Toxicity in Swiss mouse assessed as change in motor coordination by measuring number of falls from the rotating rod at 10 mg/kg, ip administered 30 mins prior to testing measured for 2 mins by rotarod test relative to control; assay type: organism-based; conditions: in vivo
Summary of the method: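 The same mice used for marble burying were placed on a rotarod at 4 r.p.m. for 2 min. No fall was scored success, one fall partial, and two falls failure.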

[7] = biological target: T2, GABA-A receptor; alpha-3/beta-3/gamma-2 (Homo sapiens); experiment: Modulation of recombinant GABA alpha3beta3gamma2 receptor (unknown origin) expressed in Xenopus laevis oocytes assessed as change in GABA-induced EC(3 to 6) current at 10 uM by two-electrode voltage clamp assay; assay type: cell-based; summary of the method: as §1
[8] = Total plasma concentration in Sprague-Dawley rat at 10 mg/kg, ip measured after 4 hrs; assay type: ADME, organism-based; summary of the method: as §2

C#Cc1ccc2c(c1)C(c1ccccn1)=NCc1c(-c3cnco3)ncn1-2
Activity [1]: 158% | K(p,uu,brain) [2]: 0.66 | Activity (Rattus norvegicus): 240% | concentration at 1 h [3]: 3640 nM | EC50 [4]: 937 nM | Activity [5]: 258% | Activity [6]: Dose-dependent effect | Activity (Mus musculus): Toxic | Activity [7]: 332% | concentration at 4 h [8]: 2130 nM
